# Results reported in ChEMBL document CHEMBL1926518, “Synthesis of macrolones with central piperazine ring in the linker and its influence on antibacterial activity” (2011).
# Experiments:
# Format in all cases: functional
# Staphylococcus aureus [1] = experiment: Antibacterial activity against erythromycin-sensitive Staphylococcus aureus ATCC 13709 by broth microdilution technique
# How it was run: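 MIC by broth microdilution per CLSI guidelines with doubling dilutions of compounds. Before testing, staphylococci were grown on Mueller–Hinton agar. Values reported in µg/mL.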
# Streptococcus pneumoniae [2] = experiment: Antibacterial activity against erythromycin-sensitive Streptococcus pneumoniae SP030 by broth microdilution technique
# How it was run: (§1)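 Streptococcal MICs by CLSI broth microdilution with doubling dilutions, but with 5% horse serum in the medium in place of lysed blood. Before testing, strains were grown on Columbia agar with 5% sheep blood. Values reported in µg/mL.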
# Streptococcus pyogenes [3] = experiment: Antibacterial activity against erythromycin-sensitive Streptococcus pyogenes 3565 by broth microdilution technique; how it was run: as §1
# Staphylococcus aureus [4] = experiment: Antibacterial activity against inducible macrolide, licosamide and streptogramin-resistant Staphylococcus aureus 90256/97 by broth microdilution technique
# How it was run: (§2)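 MICs were determined by CLSI broth microdilution, with double dilutions of compound. Staphylococci were grown on Mueller–Hinton agar before testing. Results are given in µg/mL.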
# Streptococcus pneumoniae [5] = experiment: Antibacterial activity against inducible macrolide-resistant, constitutive licosamide and streptogramin-resistant Streptococcus pneumoniae 134 GR-Micro by broth microdilution technique
# How it was run: (§3)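 MICs were determined by CLSI broth microdilution, with double dilutions of compound. In the streptococcal medium, 5% horse serum replaced lysed blood. Streptococci were grown on Columbia agar with 5% sheep blood before testing. Results are given in µg/mL.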
# Streptococcus pyogenes [6] = experiment: Antibacterial activity against inducible macrolide, licosamide and streptogramin-resistant Streptococcus pyogenes Finland 11 by broth microdilution technique; how it was run: as §3
# Staphylococcus aureus [7] = experiment: Antibacterial activity against constitutive macrolide, licosamide and streptogramin-resistant Staphylococcus aureus PK2 by broth microdilution technique; how it was run: as §2
# Streptococcus pneumoniae [8] = experiment: Antibacterial activity against constitutive macrolide, licosamide and streptogramin-resistant Streptococcus pneumoniae 58 Spain by broth microdilution technique; how it was run: as §3
# Streptococcus pyogenes [9] = experiment: Antibacterial activity against constitutive macrolide, licosamide and streptogramin-resistant Streptococcus pyogenes 166 GR-Micro by broth microdilution technique; how it was run: as §3
# Staphylococcus aureus [10] = experiment: Antibacterial activity against efflux-mediated macrolide-resistant Staphylococcus aureus PK1 by broth microdilution technique; how it was run: as §2
# Streptococcus pneumoniae [11] = experiment: Antibacterial activity against efflux-mediated macrolide-resistant Streptococcus pneumoniae Ci137 by broth microdilution technique; how it was run: as §3
# Streptococcus pyogenes [12] = experiment: Antibacterial activity against efflux-mediated macrolide-resistant Streptococcus pyogenes 3 Finland by broth microdilution technique; how it was run: as §3
# Haemophilus influenzae = experiment: Antibacterial activity against Haemophilus influenzae ATCC 49247 by broth microdilution technique
# How it was run: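 MIC by broth microdilution per CLSI guidelines with doubling dilutions of compounds. Before testing, organisms were grown on Mueller-Hinton chocolate agar. Values reported in µg/mL.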
# Moraxella catarrhalis = experiment: Antibacterial activity against Moraxella catarrhalis ATCC 23246 by broth microdilution technique
# How it was run: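 MIC by broth microdilution per CLSI guidelines with doubling dilutions of compounds. Before testing, organisms were grown on Columbia agar with 5% sheep blood. Values reported in µg/mL.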
Compound,MIC (Staphylococcus aureus [1]),MIC (Streptococcus pneumoniae [2]),MIC (Streptococcus pyogenes [3]),MIC (Staphylococcus aureus [4]),MIC (Streptococcus pneumoniae [5]),MIC (Streptococcus pyogenes [6]),MIC (Staphylococcus aureus [7]),MIC (Streptococcus pneumoniae [8]),MIC (Streptococcus pyogenes [9]),MIC (Staphylococcus aureus [10]),MIC (Streptococcus pneumoniae [11]),MIC (Streptococcus pyogenes [12]),MIC (Haemophilus influenzae),MIC (Moraxella catarrhalis)
CCOC(=O)c1cn(CC)c2ccc(C#CCN3CCN(CCC(=O)O[C@H]4[C@H](C)O[C@@H](O[C@H]5[C@H](C)[C@@H](O[C@@H]6O[C@H](C)C[C@H](N(C)C)[C@H]6O)[C@](C)(O)C[C@@H](C)CN(C)[C@H](C)[C@@H](OC)[C@](C)(O)[C@@H](CC)OC(=O)[C@@H]5C)C[C@@]4(C)OC)CC3)cc2c1=O,4 µg/mL,≤ 0.125 µg/mL,≤ 0.125 µg/mL,> 64 µg/mL,0.5 µg/mL,0.25 µg/mL,> 64 µg/mL,1 µg/mL,32 µg/mL,> 64 µg/mL,≤ 0.125 µg/mL,1 µg/mL,32 µg/mL,8 µg/mL
CCOC(=O)c1cn(C2CC2)c2ccc(C#CCN3CCN(CCC(=O)O[C@H]4[C@H](C)O[C@@H](O[C@H]5[C@H](C)[C@@H](O[C@@H]6O[C@H](C)C[C@H](N(C)C)[C@H]6O)[C@](C)(O)C[C@@H](C)CN(C)[C@H](C)[C@@H](OC)[C@](C)(O)[C@@H](CC)OC(=O)[C@@H]5C)C[C@@]4(C)OC)CC3)cc2c1=O,4 µg/mL,≤ 0.125 µg/mL,≤ 0.125 µg/mL,> 64 µg/mL,0.25 µg/mL,≤ 0.125 µg/mL,> 64 µg/mL,0.5 µg/mL,32 µg/mL,64 µg/mL,≤ 0.125 µg/mL,0.5 µg/mL,16 µg/mL,4 µg/mL
CC[C@H]1OC(=O)[C@H](C)[C@@H](O[C@H]2C[C@@](C)(OC)[C@@H](OC(=O)CCN3CCN(CC#Cc4ccc5c(c4)c(=O)c(C(=O)O)cn5CC)CC3)[C@H](C)O2)[C@H](C)[C@@H](O[C@@H]2O[C@H](C)C[C@H](N(C)C)[C@H]2O)[C@](C)(O)C[C@@H](C)CN(C)[C@H](C)[C@@H](OC)[C@]1(C)O,0.25 µg/mL,≤ 0.125 µg/mL,≤ 0.125 µg/mL,8 µg/mL,8 µg/mL,≤ 0.125 µg/mL,> 64 µg/mL,4 µg/mL,16 µg/mL,0.5 µg/mL,≤ 0.125 µg/mL,≤ 0.125 µg/mL,1 µg/mL,0.5 µg/mL
CCOC(=O)c1cn(CC)c2ccc(CCCN3CCN(CCC(=O)O[C@H]4[C@H](C)O[C@@H](O[C@H]5[C@H](C)[C@@H](O[C@@H]6O[C@H](C)C[C@H](N(C)C)[C@H]6O)[C@](C)(O)C[C@@H](C)CN(C)[C@H](C)[C@@H](OC)[C@](C)(O)[C@@H](CC)OC(=O)[C@@H]5C)C[C@@]4(C)OC)CC3)cc2c1=O,4 µg/mL,≤ 0.125 µg/mL,≤ 0.125 µg/mL,> 64 µg/mL,32 µg/mL,2 µg/mL,> 64 µg/mL,8 µg/mL,> 64 µg/mL,> 64 µg/mL,2 µg/mL,2 µg/mL,32 µg/mL,0.25 µg/mL
CC[C@H]1OC(=O)[C@H](C)[C@@H](O[C@H]2C[C@@](C)(OC)[C@@H](OCCCN3CCN(C/C=C/c4ccc5c(c4)c(=O)c(C(=O)O)cn5CC)CC3)[C@H](C)O2)[C@H](C)[C@@H](O[C@@H]2O[C@H](C)C[C@H](N(C)C)[C@H]2O)[C@](C)(O)C[C@@H](C)CN(C)[C@H](C)[C@@H](O)[C@]1(C)O,2 µg/mL,≤ 0.125 µg/mL,≤ 0.125 µg/mL,> 64 µg/mL,> 64 µg/mL,1 µg/mL,> 64 µg/mL,32 µg/mL,64 µg/mL,8 µg/mL,8 µg/mL,4 µg/mL,16 µg/mL,0.5 µg/mL
CC[C@H]1OC(=O)[C@H](C)[C@@H](O[C@H]2C[C@@](C)(OC)[C@@H](O)[C@H](C)O2)[C@H](C)[C@@H](O[C@@H]2O[C@H](C)C[C@H](N(C)C)[C@H]2O)[C@](C)(O)C[C@@H](C)CN(C)[C@H](C)[C@@H](O)[C@]1(C)O [AZITHROMYCIN],0.5 µg/mL,≤ 0.125 µg/mL,≤ 0.125 µg/mL,> 64 µg/mL,> 64 µg/mL,16 µg/mL,> 64 µg/mL,> 64 µg/mL,> 64 µg/mL,> 64 µg/mL,8 µg/mL,8 µg/mL,1 µg/mL,≤ 0.125 µg/mL
CC[C@H]1OC(=O)[C@H](C)[C@@H](O[C@H]2C[C@@](C)(OC)[C@@H](O)[C@H](C)O2)[C@H](C)[C@@H](O[C@@H]2O[C@H](C)C[C@H](N(C)C)[C@H]2O)[C@](C)(OC)C[C@@H](C)C(=O)[C@H](C)[C@@H](O)[C@]1(C)O [CLARITHROMYCIN],0.25 µg/mL,≤ 0.125 µg/mL,≤ 0.125 µg/mL,> 64 µg/mL,> 64 µg/mL,1 µg/mL,> 64 µg/mL,> 64 µg/mL,> 64 µg/mL,32 µg/mL,4 µg/mL,4 µg/mL,8 µg/mL,≤ 0.125 µg/mL
